Measured values reported in article PMC4899155 (Molecular pharmaceutics, 2016).

Tests used:
[1] = tested on: α6β3γ2 GABAAR; conditions: at concentrations higher that 1 μM ref 27; cited from earlier work
[2] = biological target: α4β3γ2 GABAAR (Homo sapiens, UniProt P18507+P48169); conditions: α4β3γ2 ref 27; cited from earlier work
[3] = tested on: Ova S/C Balb/c mice; experiment: Airway eosinophilia; format: in vivo, mouse
[4] = tested on: Ova S/C Balb/c mice; experiment: Airway hyper-responsiveness to methacholine; format: in vivo, mouse
How it was run: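 Male Balb/c mice were sensitized i.p. with 2 mg/kg/d ovalbumin in 2 mg alum on days 0, 7 and 14, then challenged intranasally with 1 mg/kg/d ovalbumin on days 23–27. Dosing was by i.p. injection 40 min before testing, or twice daily during challenge. The dexamethasone control was 4 mg/kg i.p. daily for 8 days. sRaw was measured versus aerosolized methacholine (mg/ml) in conscious mice (4-7/group, mean ± SEM).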

[5] = tested on: Ova S/C Balb/c mice; experiment: Mucin volume density; format: in vivo, mouse
How it was run: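 Ova-sensitized/challenged Balb/c mice were dosed as single 20 mg/kg i.p. 40 min before analysis, twice-daily 20 mg/kg i.p. for 5 days, osmotic pump 20 mg/kg/day for 7 days, or dexamethasone 4 mg/kg daily for 8 days. Formalin-perfused lungs were cut into 5 μm paraffin sections and stained with periodic acid fluorescent Schiff. Mucin area in axial-bronchus epithelium per basement-membrane length was normalized to control and Ova groups (5-7 mice/group).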

[6] = Metabolic stability in mouse S9 fraction; format: in vitro ADME; conditions: 1 hour incubation
[7] = tested on: guinea pig tracheal rings; experiment: Guinea pig airway smooth muscle organ bath; format: cell-based; conditions: 100 μM, rings contracted with 1 μM substance P, compared to vehicle
[8] = tested on: Jurkat cells; experiment: Automated patch-clamp electrophysiology for Jurkat cells; format: cell-based, human; conditions: in the presence of an EC3 concentration of GABA (0.3 μM)
[9] = tested on: Balb/c mice; experiment: Rotarod assay; format: in vivo, mouse; conditions: 10 minutes after injection, 15 rpm
[10] = tested on: Jurkat cells; experiment: IL-2 ELISA assay in PMA/PHA stimulated Jurkat cells; format: cell-based, human; conditions: for IL-2 secretion: PMA/PHA stimulated Jurkat cells
How it was run: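 Jurkat cells were kept in RPMI 1640 with L-glutamine and 10% FBS at 37°C, 5% CO2, about 10^6 cells/ml. […] After 15 min, a PHA (25 μg/mL)/PMA (1.25 μg/ml) mixture in PBS:DMSO (80:1) was added and cells were incubated 24 h at 37°C. Supernatant IL-2 was measured by human IL-2 ELISA.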

[11] = Stability in mouse plasma; format: in vitro ADME
[12] = tested on: Jurkat cells; experiment: Intracellular calcium assay; format: cell-based, human
[13] = Metabolic stability in human S9 fraction; format: in vitro ADME; conditions: 1 hour incubation
[14] = Metabolic stability in human liver microsomes; format: in vitro ADME
[15] = Single dose pharmacokinetic study in mice; format: in vivo; conditions: 5 mg/kg i.p.
How it was run: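 Mice received a single 5 mg/kg i.p. dose of test compound in 10% DMSO, 40% propylene glycol and 50% PBS. Compound levels were followed over time in brain, lung and blood, with N = 3.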

[16] = Blood concentration under repeated dosing / osmotic minipump in Ova S/C mice; format: in vivo, Balb/c mice
How it was run: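 Ova-sensitized/challenged Balb/c mice received test compound by surgically implanted osmotic minipump at 20 mg/kg/day for 7 days, or by two i.p. injections daily over the 5-day challenge period. Blood concentration was taken on the day of airway hyper-responsiveness measurement (day 28).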

[17] = Metabolic stability in mouse liver microsomes; format: in vitro ADME

Sequence of α4β3γ2 GABAAR (P48169 36-554): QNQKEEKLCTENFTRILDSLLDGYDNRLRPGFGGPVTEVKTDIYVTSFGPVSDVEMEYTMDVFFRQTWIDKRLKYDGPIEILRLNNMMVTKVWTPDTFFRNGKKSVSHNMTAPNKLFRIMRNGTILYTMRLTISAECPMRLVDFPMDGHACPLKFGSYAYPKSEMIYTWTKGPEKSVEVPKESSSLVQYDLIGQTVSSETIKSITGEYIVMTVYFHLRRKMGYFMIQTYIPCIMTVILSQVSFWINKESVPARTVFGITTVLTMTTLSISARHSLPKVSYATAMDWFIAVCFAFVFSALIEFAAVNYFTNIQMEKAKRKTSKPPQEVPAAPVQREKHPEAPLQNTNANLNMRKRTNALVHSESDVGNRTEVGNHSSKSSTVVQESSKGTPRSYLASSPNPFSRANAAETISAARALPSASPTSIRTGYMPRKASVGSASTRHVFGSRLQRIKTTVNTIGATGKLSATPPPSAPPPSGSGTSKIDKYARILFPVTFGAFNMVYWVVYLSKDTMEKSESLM
Sequence of α4β3γ2 GABAAR (P28472 26-473 partner): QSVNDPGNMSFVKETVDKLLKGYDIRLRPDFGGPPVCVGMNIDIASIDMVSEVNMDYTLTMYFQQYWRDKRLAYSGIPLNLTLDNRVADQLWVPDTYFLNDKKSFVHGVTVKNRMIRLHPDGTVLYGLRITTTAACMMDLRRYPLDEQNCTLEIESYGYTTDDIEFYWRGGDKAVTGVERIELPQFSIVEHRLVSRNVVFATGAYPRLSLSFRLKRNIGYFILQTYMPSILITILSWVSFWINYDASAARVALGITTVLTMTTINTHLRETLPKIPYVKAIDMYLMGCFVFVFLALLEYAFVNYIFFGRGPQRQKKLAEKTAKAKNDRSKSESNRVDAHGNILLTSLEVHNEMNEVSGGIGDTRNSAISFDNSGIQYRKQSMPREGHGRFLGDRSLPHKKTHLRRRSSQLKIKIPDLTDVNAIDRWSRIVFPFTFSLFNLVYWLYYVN
Sequence of α4β3γ2 GABAAR (P18507 40-475): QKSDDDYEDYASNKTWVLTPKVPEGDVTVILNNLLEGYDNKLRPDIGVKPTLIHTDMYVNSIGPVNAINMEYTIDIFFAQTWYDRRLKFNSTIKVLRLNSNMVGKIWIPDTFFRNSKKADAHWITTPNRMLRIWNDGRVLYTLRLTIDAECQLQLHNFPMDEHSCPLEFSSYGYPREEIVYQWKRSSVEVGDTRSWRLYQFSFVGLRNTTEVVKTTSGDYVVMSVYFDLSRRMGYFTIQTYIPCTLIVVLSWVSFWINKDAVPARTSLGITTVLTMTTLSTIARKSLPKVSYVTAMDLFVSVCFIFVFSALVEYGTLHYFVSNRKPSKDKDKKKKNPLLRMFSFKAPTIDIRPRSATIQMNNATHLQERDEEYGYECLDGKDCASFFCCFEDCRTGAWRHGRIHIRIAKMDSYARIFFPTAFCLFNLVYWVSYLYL

## CCOC(=O)c1ncn2c1[C@@H]1CCCN1C(=O)c1cc(OC)ccc1-2 [XHE-III-74EE]
[1]
  reported activity at α6β3γ2 GABAAR: some activity
[2]
  reported GABAAR subtype selectivity: subtype-selective
[3]; 20 mg/kg twice i.p. injection daily for 5 days
  airway eosinophilia: not effective in reducing airway eosinophilia
[3]; 20 mg/kg via osmotic pump
  airway eosinophilia: no change in airway eosinophilia
[3]; acute, single i.p. injection 20 mg/kg for 40 minutes
  airway eosinophilia: not effective in reducing airway eosinophilia
[4]; 20 mg/kg i.p. twice daily for 5 days
  methacholine-induced AHR (sRaw), words: reduced methacholine-induced AHR
[4]; osmotic pump, 20 mg/kg daily for 7 days
  methacholine-induced AHR (sRaw), words: effective in reducing AHR at low concentrations of methacholine
[4]; single i.p. 10 mg/kg, 40 minutes prior to analysis
  methacholine-induced AHR (sRaw), words: did not alter AHR
[4]; single i.p. 20 mg/kg, 40 minutes prior to analysis
  methacholine-induced AHR (sRaw), words: did not alter AHR
[5]; 20 mg/kg i.p. injections daily for 5 days
  airway mucous metaplasia / mucin volume density: did not significantly change airway mucous metaplasia
[5]; 20 mg/kg/day via osmotic pump
  airway mucous metaplasia / mucin volume density: no change in airway mucous metaplasia
[5]; acute, single i.p. injection for 40 minutes
  mucin production: did not change mucin production
[6]
  Mouse S9 fraction % remaining after 1 hour: 98.4 ± 0.4%
[7]
  relaxation of airway smooth muscle contractile force: induced active relaxation
[8]
  GABA-induced current potentiation: 734%
[9]; 5 mg/kg i.p.
  motor impairment on rotarod: did not impair motorsensory coordination
[9]; 40 mg/kg i.p.
  motor impairment on rotarod: did cause motor-impairing effects
[10]; under similar conditions, without supplemental GABA
  IL-2 production: did not reduce IL-2 production
[11]; Table 1 of in vitro metabolic stability
  Mouse plasma (stability; row prints no unit or time): 92.6 ± 0.2
[11]; at least one hour
  stability in blood plasma: stable in blood plasma
[12]; Jurkat cells, Fluo-4
  extent of inhibition of PMA/PHA-induced increases in [Ca2+]i: partial inhibition
[12]; read-out: IC50, PMA/PHA-induced increase in [Ca2+]i, Jurkat cells, Fluo-4
  IC50: 24.3 ± 9.8 nM
[13]
  human S9 fraction % remaining after 1 hour: 95.6 ± 0.3%
[14]; 1 hour incubation
  human liver microsomes % remaining after 1 hour: 99.2 ± 0.15%
[14]; human liver microsomes and S9 fraction
  predicted half-life: several hours
[15]
  AUC in brain as % of the AUC in blood: 79%
  AUC in lung as % of the blood AUC: 60%
  Cmax in blood versus lung: roughly two times higher in blood than in lung
  Tmax in blood: 10 min
  Tmax in lung: 3 min
  half-life in brain: 36.7 min
  half-life in lung: 17.6 min
[16]; implanted minipumps (Discussion)
  blood concentration, continuous release by implanted minipumps: 27.2 ng/mL
[16]; implanted minipumps, 20 mg/kg/day for 7 days
  constant blood concentration at the day of AHR measurement: 27.2 ± 2.7 ng/g
[16]; twice daily i.p. injection
  cmax: 216 ng/mL
[17]; 1 hour incubation
  Mouse liver microsomes % remaining after 1 hour: 86.3 ± 0.3%
[17]; mouse liver microsomes and S9 fraction
  predicted half-life: several hours

## CN1C(=O)CN=C(c2ccccc2)c2cc(Cl)ccc21 [diazepam, reference compound]
[9]; 5 mg/kg i.p.
  motor impairment on rotarod: induced significant motor impairment

## NCCCC(=O)O [GABA, reference compound]
[10]; 1 nM
  IL-2 secretion: ineffective
[10]; 100 nM
  IL-2 secretion: significantly reduced secretion of IL-2
[12]; 150 mM
  increase in [Ca2+]i: fully suppressed
[12]; Jurkat cells
  concentration able to reduce the [Ca2+]i levels: ≥ 30 mM

## C[C@@H]1C[C@H]2[C@@H]3CCC4=CC(=O)C=C[C@]4(C)[C@@]3(F)[C@@H](O)C[C@]2(C)[C@@]1(O)C(=O)CO [dexamethasone, reference compound]
[3]; 4 mg/kg i.p. daily for 8 days
  airway eosinophilia: significantly decreased airway eosinophilia
[5]; single i.p. injection daily for 8 days, 4 mg/kg, p<0.01
  airway mucous metaplasia / mucin volume density: significantly decreased mucous metaplasia
